Screens from PubChem BioAssay.
TRPC4 block: inhibitors of mouse TRPC4 channel; Q9QUQ5; HEK293 TRPC4beta/mu-opioid, DAMGO-evoked Fluo4 calcium flux; stronger effect = lower value; B-score at 10 µM; 300,000 compounds, 0.39% hits;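 active = B-score over 3 SD under the library average, no early fluorescence shift, positive overall ratio signal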
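System: stable TRPC4beta/mu-opioid receptor HEK293 cells; Dosing: single-point compound dosing; Measured by: Fluo4 Ca2+ flux fluorescence; Read-out basis: per-well B score of integrated baseline-normalized Fluo4 ratio.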
TRPC4 potent: allosteric potentiators of mouse TRPC4 channel. Q9QUQ5. HEK293 TRPC4beta/mu-opioid, DAMGO EC20, Fluo-4 Ca2+ flux; stronger effect = higher value. B-score at 10 µM. 310,000 compounds, 0.42% hits. AID 2227;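 active = B-score of calcium response area above 5 SD of library B-scores, with initial fluorescence ratio within 5 SD of library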
TRPC4 act: TRPC4 (mouse) channel activation; HEK293 TRPC4beta/mu-opioid, Fluo4 calcium fluorescence; stronger effect = higher value; B-score at 10 µM; 310,000 compounds, 0.49% hits; AID 2237;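 active = B-score above 5 SD of library B-scores, and initial fluorescence ratio not above library mean plus 5 SD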;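 note: positive B-score marks a calcium rise read as TRPC4 activation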
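Incubation: 45 min room-temperature Fluo4 loading, 110 s read / System: HEK293 cells stably co-expressing mouse TRPC4beta and mu-opioid receptor / Signal: Fluo4 fluorescence, kinetic / Control set: buffer (low) and maximal DAMGO (high) / Measure: integrated baseline-normalised fluorescence ratio, converted to per-well B score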
TRPC6 inh: mouse TRPC6 channel inhibition; Q61143; HEK293-TRPC6, membrane potential dye, ACh-evoked depolarization; stronger effect = lower value; B-score at 10 µM; 310,000 compounds, 1.1% hits; AID 2553;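 active = B-score under library mean minus 3 SD, initial fluorescence not abnormally high, positive integrated signal ratio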;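 note: B-score derived from integrated fluorescence ratio over the kinetic read; more negative B-score means stronger inhibition of depolarization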
TRPC6 act: activators of mouse TRPC6 channel. 310,000 compounds, 0.13% hits. HEK293-TRPC6 membrane potential dye fluorescence; stronger effect = higher value. B-score at 10 µM. Q61143. AID 2550;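 active = B-score of the integrated fluorescence ratio above library mean plus 3 SD, and starting fluorescence ratio within library mean plus 5 SD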;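 note: higher score means more depolarization so channel activation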
Hits are given with their value; 0 = inactive. In the library only some 2.3% were active in any assay of this set; here they are far more common.

SMILES	TRPC4 block	TRPC4 potent	TRPC4 act	TRPC6 inh	TRPC6 act
C=CCNCCCCOc1cccc(Br)c1	0	13	0	0	0
CC(C)c1ccccc1OCCCCCNCCO	0	13	0	0	0
CN(CCOc1ccccc1)CC(O)COCc1ccccc1F (configuration not stated)	0	0	0	0	0
O=C(c1cc(Cl)nc2ccccc12)N(Cc1nnc(-c2ccccc2Cl)o1)C1CC1	0	0	0	0	0
CCOC(=O)c1cnc2c(ccc3ccccc32)c1NCCO	0	0	0	0	0
Cc1ccc(C)c(NC(=S)N(C)CCc2ccccn2)c1	0	0	74	0	0
Cc1ccc(C(=O)c2no[n+]([O-])c2C(=O)c2ccc(C)cc2)cc1	0	29	0	0	0
Clc1ccccc1OCc1nnc2n1CCCCC2	0	0	0	0	0
COc1ccccc1C(c1nnnn1C(C)(C)C)N1CCN(Cc2ccncc2)CC1 (configuration not stated)	0	0	0	0	0
Cc1ccc(CNC(=O)c2cc3c(s2)CN(Cc2ccccc2)C3)cc1	0	0	0	0	0
Oc1ccc(N=Nc2ccccc2-c2nn[nH]n2)c(O)c1	0	0	0	0	0
COc1ccc(Cl)cc1S(=O)(=O)N1CCN(C(=O)COc2ccccc2)CC1	0	0	0	0	0
COc1cccc(/C=C2\SC(=S)N(CC3CCCO3)C2=O)c1 (configuration not stated)	-6	0	0	0	0
NC(=S)N/N=C/c1ccc(-c2cc(Cl)c(Cl)cc2Cl)o1	0	0	0	0	0
O=[N+]([O-])c1ccc(-c2ccc(/C=N/n3cnnc3)o2)c(Br)c1	0	0	0	0	0
CN(C)CCNC(=O)c1sc2cccc(F)c2c1Cl	0	11	0	0	0
N=c1c2c(n(Cc3ccc(Cl)cc3)c3c1CCC3)CCC2	-7	0	0	0	0
CCOC(=O)c1c(N)sc(C(O)(C(F)(F)F)C(F)(F)F)c1-c1ccccc1	-7	0	0	0	0
CCOc1ccc(-n2cc(-c3ccccc3)c3c(N4CCOCC4)ncnc32)cc1	0	16	0	0	0
Cn1c(=O)n(C)c2cc([N+](=O)[O-])c(N3CCN(S(C)(=O)=O)CC3)cc21	0	0	0	0	0
COc1cc(NC(=O)CSc2ncnc3sc4c(c23)CCC(C)C4)c(C(=O)O)cc1OC (configuration not stated)	-6	0	0	0	0
C=CCOC(=O)C1=C[C@@H](c2csc3ccccc23)[C@H](CCCO)[C@@H](OCC)O1	0	0	0	0	0
CCOc1ccc(N(C(=O)CNC(=O)c2ccco2)C(C(=O)NCC2CCCO2)c2ccccc2)cc1 (configuration not stated)	0	0	0	0	0
CSc1cccc(NC(N)=S)c1	0	0	0	0	0
Cc1ccc(NC2=Nc3ccccc3CC2)cc1	0	0	54	0	0
SMILES	TRPC4 block	TRPC4 potent	TRPC4 act	TRPC6 inh	TRPC6 act
CCN(CC)CCSc1nc(O)c(-c2ccccc2)c(=O)n1-c1ccccc1	0	0	0	0	0
COc1cc(C(=O)NC(=S)NNC(=O)[C@H]2C[C@@H]2c2ccccc2)cc(OC)c1OC	0	0	160	0	0
COc1ccc(NC(=O)C2CCCN(S(=O)(=O)c3ccc(Cl)cc3)C2)cc1OC (configuration not stated)	0	0	0	0	0
COc1ccccc1CNC(=O)c1ccccc1NC(=O)C1=C(C)OCCS1	0	0	0	0	0
CCn1cc(CN2CCCC(C(=O)Nc3ccc(-c4nc5ccccc5[nH]4)cc3)C2)c(C)n1 (configuration not stated)	0	0	206	0	0
CSCCC(NS(=O)(=O)c1ccc2c(c1)c(=O)n(C)c(=O)n2C)C(=O)NC1CCN(Cc2ccccc2)CC1 (configuration not stated)	0	0	90	0	0
O=C(COc1ccc(NS(=O)(=O)c2ccc(F)cc2)cc1)N1CCOCC1	0	0	0	0	0
Cc1cc(C(C)(C)C)c(O)c(C)c1CC1=NCCN1	0	17	0	0	0
Cc1ccc(C(C)C)cc1OCCCCN1CCCC1	0	26	0	0	0
COc1ccc2[nH]c3c(c2c1)CCNC3c1ccc([N+](=O)[O-])o1 (configuration not stated)	0	0	0	0	0
COc1ccccc1-c1noc(CCC(=O)Nc2ccccc2Cl)n1	0	0	0	0	0
Cc1cc(C)c(OCC(=O)Nc2nnc(-c3ccco3)o2)c(C)c1	0	0	0	0	0
Cc1cc(F)ccc1NCC(=O)Nc1ccccc1Br	0	0	0	0	0
COc1cccc(C(c2nnnn2C(C)(C)C)N2CCN(C3CCCCC3)CC2)c1OC (configuration not stated)	-6	0	0	0	0
CC1CC(C)CN(CCCNS(=O)(=O)c2cc(Br)cc3c2N(C(=O)C2CC2)CC3)C1 (configuration not stated)	0	0	115	0	0
Cc1cc(NC(=O)CSCC(=O)OC(C)C(=O)c2cc(C)c(C)cc2C)no1 (configuration not stated)	-6	0	0	0	0
